Data set [1] addresses T1, Fatty-acid amide hydrolase 1 (Rattus norvegicus, UniProt P97612).
T1 sequence (P97612 whole entry): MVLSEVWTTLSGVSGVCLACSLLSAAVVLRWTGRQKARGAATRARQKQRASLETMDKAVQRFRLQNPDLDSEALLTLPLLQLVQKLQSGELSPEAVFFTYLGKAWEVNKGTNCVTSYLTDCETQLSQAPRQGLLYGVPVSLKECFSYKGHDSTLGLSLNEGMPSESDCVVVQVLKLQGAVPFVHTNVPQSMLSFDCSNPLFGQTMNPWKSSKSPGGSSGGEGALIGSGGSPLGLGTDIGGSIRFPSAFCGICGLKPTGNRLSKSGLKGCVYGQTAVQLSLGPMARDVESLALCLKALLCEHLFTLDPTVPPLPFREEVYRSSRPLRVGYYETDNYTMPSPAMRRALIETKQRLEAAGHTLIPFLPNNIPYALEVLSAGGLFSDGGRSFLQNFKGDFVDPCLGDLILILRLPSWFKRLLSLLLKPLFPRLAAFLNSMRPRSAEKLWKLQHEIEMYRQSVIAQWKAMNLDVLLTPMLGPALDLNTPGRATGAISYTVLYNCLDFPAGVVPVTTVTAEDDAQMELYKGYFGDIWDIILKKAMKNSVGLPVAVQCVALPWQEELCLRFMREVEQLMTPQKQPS
Put plainly: Inhibition of rat FAAH assessed as kinact/Ki ratio incubated for 30 min in presence of glutamate dehydrogenase by 384-well format microplate reader assay.

The target in data set [2] is T2, Fatty-acid amide hydrolase 1 (Mus musculus) (UniProt O08914).
T2 sequence (whole entry): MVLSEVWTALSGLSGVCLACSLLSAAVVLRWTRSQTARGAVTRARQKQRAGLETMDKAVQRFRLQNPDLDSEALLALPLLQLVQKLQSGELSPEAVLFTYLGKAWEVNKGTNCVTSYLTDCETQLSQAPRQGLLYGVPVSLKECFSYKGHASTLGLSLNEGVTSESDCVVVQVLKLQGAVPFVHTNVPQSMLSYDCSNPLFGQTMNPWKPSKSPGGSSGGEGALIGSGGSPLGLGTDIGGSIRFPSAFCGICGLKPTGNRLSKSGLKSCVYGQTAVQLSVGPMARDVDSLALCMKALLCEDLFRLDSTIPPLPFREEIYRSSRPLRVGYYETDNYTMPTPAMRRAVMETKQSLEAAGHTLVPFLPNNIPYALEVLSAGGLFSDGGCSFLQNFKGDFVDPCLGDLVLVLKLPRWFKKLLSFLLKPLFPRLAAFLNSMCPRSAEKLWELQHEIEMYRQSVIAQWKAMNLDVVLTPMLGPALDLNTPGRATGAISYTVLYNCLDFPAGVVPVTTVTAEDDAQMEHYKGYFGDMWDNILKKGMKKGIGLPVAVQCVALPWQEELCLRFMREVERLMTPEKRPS
Put plainly: Inhibition of FAAH in mouse brain at 100 uM in presence of FP-rhodamine by competitive activity-based protein profiling method. In kind it is tissue-based. The essentials:
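Competitive ABPP on human and mouse brain, liver and heart proteomes (membrane and soluble fractions), exposed to compound at 10 or 100 μM or to DMSO. Serine hydrolases were then labeled with FP-rhodamine. Gels were read by fluorescence scanning, and loss of band labeling (FAAH or other hydrolases by kDa) was judged.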

Data set [3] can be described thus: Oral bioavailability in dog. The data set is classed as ADME, organism-based, Canis lupus familiaris. The settings on record: in vivo.
The test system of data set [4] is Rattus norvegicus. Briefly: Antihyperalgesic activity in CFA induced Sprague-Dawley rat assessed as inhibition of mechanical allodynia at 0.003 to 10 mg/kg, po measured for 4 hrs by von frey test. In kind it is functional, organism-based. Particulars: dose 0.003-10 mg/kg. In outline:
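Male Sprague-Dawley rats (200–250 g) given 150 μl CFA (1 mg/ml in mineral oil) intraplantar in the hind paw. Mechanical paw withdrawal thresholds read with Von Frey hairs on day 5 postinjection. Dosed orally as nanocrystalline suspension in 2% polyvinylpyrrolidone/0.15% SDS in water, 10 ml/kg. PWTs taken 4 h postdose for dose-response, or at 1, 2, 4, 8, 24 h for time course.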

For data set [5], the target named is T3, Fatty-acid amide hydrolase 1 (Rattus norvegicus) (UniProt P97612).
T3 sequence (whole entry): T1 sequence (P97612 whole entry)
Put plainly: In vivo inhibition of FAAH in CFA induced Sprague-Dawley rat brain at 0.1 to 10 mg/kg, po relative to control. Particulars: dose 0.1-10 mg/kg. The data set is classed as functional, organism-based. The essentials:
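Brain and blood leukocyte membrane fractions from CFA rats after oral dosing. FAAH activity measured with 3H-labeled AEA substrate, quantifying released 3H-ethanolamine; n = 3 rats/group. Time course sampled at 1, 2, 4, 8, 24 h after 1 mg/kg.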

Data set [6] has as its target T3, Fatty-acid amide hydrolase 1 (Rattus norvegicus). Briefly: In vivo inhibition of FAAH in CFA induced Sprague-Dawley rat brain assessed as elevation of NAE level at 0.1 to 10 mg/kg, po. The data set is classed as functional, organism-based. Particulars: dose 0.1-10 mg/kg. In outline: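 Lipid (NAE) levels in rat brain and plasma measured by LC/MS after oral dosing in CFA rats; n = 3 rats/group. Time-course samples taken at 1, 2, 4, 8, 24 h after 1 mg/kg.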

For data set [7], the system named is Rattus norvegicus. Put plainly: Antihyperalgesic activity in MIA induced Sprague-Dawley rat assessed as increased joint compression thresholds at 0.3 mg/kg, po administered once daily for 3 consecutive days and measured after 2 to 4 hrs. The data set is classed as functional, organism-based. Particulars: time 3.0 day. In outline: (§1)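 Male Sprague-Dawley rats (220–270 g), isoflurane-anesthetized, given 2 mg MIA in 0.9% saline (50 μl) intra-articular into the knee. From day 14, oral dosing at 10 ml/kg once daily for 3 days in 4% 2-hydroxypropyl-β-cyclodextrin/1% ethanol in 0.01 M HCl. Celecoxib 30 mg/kg in 0.5% methylcellulose twice daily. Joint compression threshold by digital Randall-Selitto at 2 and 4 h postdose on days 1 and 3; n = 10/group.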

Data set [8] concerns Rattus norvegicus. Briefly: Antihyperalgesic activity in MIA induced Sprague-Dawley rat assessed as effect on pain behaviour in contralateral knee joint at 0.3 to 3 mg/kg, po administered once daily for 3 consecutive days. In kind it is functional, organism-based. Particulars: dose 0.3-3 mg/kg, time 3.0 day. In outline: as §1
Data set [9] relates to Rattus norvegicus. Put plainly: Antihyperalgesic activity in MIA induced Sprague-Dawley rat assessed as increased joint compression thresholds at 0.3 to 3 mg/kg, po administered for 1 day and measured after 2 to 4 hrs. Particulars: dose 0.3-3 mg/kg. The data set is classed as functional, organism-based. The essentials: as §1

The source made the active and inactive calls.

The text below walks through data of ChEMBL document CHEMBL5653606 (J Pharmacol Exp Ther, 2011).

Usually IC50 stands for the concentration that gives 50% inhibition. As usually defined, the inhibition is the drop in the measured response relative to a control, in per cent. In general, bioavailability refers to dose-corrected exposure relative to a reference, in per cent. Low values mean little systemic uptake, high ones much systemic uptake.

With `O=C(Nc1cccnn1)N1CCC(=Cc2cccc(Oc3ccc(C(F)(F)F)cn3)c2)CC1`, the IC50 in [1] came out at 11.1 nM. Also, the inhibition entry in data set [2] and in [6] was “Active” in each case. Also, the bioavailability in [3] was found to be 58%. Besides, the outcome in the data set on Rattus norvegicus [4], in the data set on Rattus norvegicus [7] and in the data set with Rattus norvegicus [9] was Active. In data set [5], the inhibition was determined as 98%. Also, in the data set on Rattus norvegicus [8], the outcome was inactive.
